The source of these data is ChEMBL document CHEMBL4257556, “Novel 1,3,4-thiadiazole-chalcone hybrids containing catechol moiety: synthesis, antioxidant activity, cytotoxicity and DNA interaction studies” (Medchemcomm, 2018).

Assay [1] has as its system HeLa. Put plainly: Cell cycle arrest in human HeLa cells assessed as accumulation at sub-G1 phase at IC50 and 2 times IC50 after 24 hrs by propidium iodide staining-based flow cytometric method. The format is functional. Summed up: (§1)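 HeLa cells treated 24 h at IC50 or 2×IC50 (from 72 h assay), fixed in 70% ethanol, stored at –20 °C ≥1 week, RNase A 30 min 37 °C, propidium iodide stained; flow cytometry, 10 000 gated events. Mean ± SD of three independent experiments; one-way ANOVA with Dunnett's post-test, p < 0.05.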
In general terms: In flow cytometry, cells or beads pass a laser one at a time.

In assay [2] the test system is HeLa. Put plainly: Cell cycle arrest in human HeLa cells assessed as accumulation at G2/M phase at IC50 after 24 hrs by propidium iodide staining-based flow cytometric method. It is filed as functional. Summed up: as §1
The subject of assay [3] is HeLa. Put plainly: Cell cycle arrest in human HeLa cells assessed as accumulation at sub-G1 phase at 2 times IC50 after 24 hrs in presence of caspase-8 inhibitor Z-IETD-FMK by propidium iodide-staining based flow cytometric method. It is filed as functional. In short, it runs like this: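 HeLa cells pretreated 2 h with 40 μM peptide caspase inhibitor (Z-DEVD-FMK caspase-3, Z-IETD-FMK caspase-8 or Z-LEHD-FMK caspase-9), then exposed to 2×IC50 compound; subG1 fraction by propidium iodide flow cytometry, compared with samples lacking inhibitor.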

The test system of assay [4] is HeLa. Description: Downregulation of miR-21 expression in human HeLa cells at 10 uM after 24 hrs by RT-qPCR method. It is filed as functional, cell-based. (In qPCR the cycle at which signal appears reflects the starting amount.)
For assay [5], the system named is HeLa. Description: Upregulation of miR-206 expression in human HeLa cells at 10 uM after 24 hrs by RT-qPCR method. The format is functional, cell-based.
Assay [6] concerns Calf thymus DNA. Put plainly: Displacement of Hoechst 33258 from calf thymus DNA assessed as fluorescence intensity of compound-DNA complex at 22 uM by fluorescence spectrophotometric analysis relative to control. To be noted: Bos taurus. The format is nucleic-acid assay. In short, it runs like this: (§2)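 CT-DNA 100 μM (per phosphate) in 40 mM bicarbonate pH 8.4 pretreated 20 min with Hoechst 33258 (28 μM final), then compound added stepwise. Excitation 350 nm, emission 390–550 nm, read at 444 nm, 10 nm slits; H–DNA as control. Quenching constant K by Stern–Volmer, I0/I versus r = [compound]/[DNA]; triplicate.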

Assay [7] deals with Calf thymus DNA. Description: Displacement of Hoechst 33258 from calf thymus DNA assessed as quenching constant by fluorescence spectrophotometric analysis. It is filed as nucleic-acid assay. As to conditions: Bos taurus. Summed up: as §2
Assay [8] concerns MRC5. Description: Induction of DNA damage in human MRC5 cells assessed as formation of DNA breaks at 25 uM after 24 hrs by comet assay relative to control. It is filed as functional. In short, it runs like this:
(§3)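 MRC-5 cells exposed 24 h to 3.125–25 μM compound; DNA damage scored as % tail DNA (tail intensity) by comet assay. PBS negative control; H2O2 50 μM 5 min in-gel positive control. Triplicate, repeated twice; mean ± SD.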

Assay [9] has as its system MRC5. Put plainly: Induction of DNA damage in human MRC5 cells assessed as formation of DNA breaks after 24 hrs by comet assay. The format is functional, cell-based. In short, it runs like this:
as §3

The subject of the next assay is DNA. Description: Reversal of Fe2+-induced Escherichia coli pUC19 DNA cleavage at 1:2 compound to Fe2+ mole ratio after 90 mins by agarose gel electrophoresis method. The format is functional. In short, it runs like this:
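Compound (4 μL of 2 mM) preincubated with FeSO4 (1 or 2 μL of 8 mM; compound:Fe 1:1 or 1:2) in bicarbonate buffer 60 min at 37 °C, then pUC19 added for another 90 min; products resolved on 1% agarose gel, ethidium bromide stained.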

Calls of active or inactive are those of the source. The calls are words filed in the database; no cut-off is given here.

As to `Cc1cccc(C(=O)/C=C/c2ccc(C(=O)Nc3nnc(-c4ccc(O)c(O)c4)s3)cc2)c1`, the outcome in the assay on HeLa [1], in the assay on HeLa [2], in the assay on HeLa [5] and in the assay on DNA was Active. In addition, the result in the assay with HeLa [3] and in the assay with HeLa [4] was inactive. For the same compound, the Activity in the assay with Calf thymus DNA [6] is 60%; in the assay on MRC5 [8] it was 38%; in the assay with MRC5 [9] it was “Dose-dependent effect”. Moreover, the K in the assay on Calf thymus DNA [7] is 2.95.
